Experimental data from ChEMBL document CHEMBL1126958, “Quinolinecarboxylic acids. 3. Synthesis and antibacterial evaluation of 2-substituted-7-oxo-2,3-dihydro-7H-pyrido[1,2,3-de] [1,4]benzothiazine-6-carboxylic acids related to rufloxacin” (J Med Chem, 1993).
Converted amounts (≈) assume the structure as drawn.

tested on: Enterobacter cloacae; experiment: Minimal inhibitory concentration against Enterobacter cloacae OMNFI174 strain; type: functional; details: not given
Procedure, shortened: (§1)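 Agar dilution on TSA agar; compounds added by 2-fold dilution to melted medium at 50 °C just before pouring. Organisms stored at –80 °C, diluted in peptonated water to 1–2 × 10^7 CFU, applied with multipoint inoculator. MIC = lowest concentration preventing visible growth after 24 h at 35 °C.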

| MIC [µg/mL] | SMILES |
| --- | --- |
| 4 (≈ 10.2 µM) | CC1CN(c2c(F)cc3c(=O)c(C(=O)O)cn4c3c2SC(C)C4)CC(C)N1 (stereo not drawn) |
| > 64 | CC1Cn2cc(C(=O)O)c(=O)c3cc(F)c(N4CCN(c5ccccn5)CC4)c(c32)S1 (stereo not drawn) |
| 8 (≈ 19.7 µM) | CCNCC1CCN(c2c(F)cc3c(=O)c(C(=O)O)cn4c3c2SC(C)C4)C1 (stereo not drawn) |

The next lines start with the molecule.

| SMILES | MIC [µg/mL] |
| --- | --- |
| O=C(O)c1cn2c3c(c(Cl)c(F)cc3c1=O)SC(c1ccccc1F)C2 (stereo not drawn) | > 64 |
| CN1CCN(c2c(F)cc3c(=O)c(C(=O)O)cn4c3c2SC(c2ccc(F)cc2)C4)CC1 (stereo not drawn) | 32 (≈ 69.9 µM) |

tested on: not listed separately; experiment: Urinary excretion in rat after 8-24 hours of oral administration at 50 mg/kg; type: ADME, organism-based; parameters: dose 50 mg/kg, route oral; details: urine
Procedure, shortened: (§2)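 Fasted male Wistar rats, three per group, dosed orally at 50 mg/kg. Urine collected over 0-4, 4-8 and 8-24 h, diluted 1:100 in ultrapure water, then treated with water and 70% perchloric acid, vortexed and centrifuged. Supernatant analysed by HPLC with pH 2.8 KH2PO4/phosphoric acid mobile phase. Result given as % of administered dose excreted.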

| SMILES | dose excreted [%] |
| --- | --- |
| O=C(O)c1cn2c3c(c(N4CCNCC4)c(F)cc3c1=O)SCC2 | 11.5 |

tested on: not listed separately; experiment: Urinary excretion in rat after 0-4 hours of oral administration at 50 mg/kg; type: ADME, organism-based; parameters: dose 50 mg/kg, route oral; details: urine; procedure, shortened: as §2

| SMILES | dose excreted [%] |
| --- | --- |
| O=C(O)c1cn2c3c(c(N4CCNCC4)c(F)cc3c1=O)SCC2 | 2.73 |

tested on: Klebsiella pneumoniae; experiment: Minimal inhibitory concentration against Klebsiella pneumoniae ATCC 10031 strain; type: functional; details: not given; procedure, shortened: as §1

| MIC [µg/mL] | SMILES |
| --- | --- |
| 0.25 (≈ 0.639 µM) | CC1CN(c2c(F)cc3c(=O)c(C(=O)O)cn4c3c2SC(C)C4)CC(C)N1 (stereo not drawn) |
| 2 (≈ 4.54 µM) | CC1Cn2cc(C(=O)O)c(=O)c3cc(F)c(N4CCN(c5ccccn5)CC4)c(c32)S1 (stereo not drawn) |
| 0.25 (≈ 0.617 µM) | CCNCC1CCN(c2c(F)cc3c(=O)c(C(=O)O)cn4c3c2SC(C)C4)C1 (stereo not drawn) |

Continued, molecule first:

| SMILES | MIC [µg/mL] |
| --- | --- |
| O=C(O)c1cn2c3c(c(Cl)c(F)cc3c1=O)SC(c1ccccc1F)C2 (stereo not drawn) | 0.5 (≈ 1.27 µM) |
| CN1CCN(c2c(F)cc3c(=O)c(C(=O)O)cn4c3c2SC(c2ccc(F)cc2)C4)CC1 (stereo not drawn) | > 64 |

tested on: not listed separately; experiment: Urinary excretion in rat after 4-8 hours of oral administration at 50 mg/kg; type: ADME, organism-based; parameters: dose 50 mg/kg, route oral; details: urine; procedure, shortened: as §2

| SMILES | dose excreted [%] |
| --- | --- |
| O=C(O)c1cn2c3c(c(N4CCNCC4)c(F)cc3c1=O)SCC2 | 5.59 |

tested on: Enterococcus faecalis; experiment: Minimal inhibitory concentration against Streptococcus faecalis LEP strain; type: functional; details: not given; procedure, shortened: as §1

| MIC [µg/mL] | SMILES |
| --- | --- |
| 64 (≈ 163 µM) | CC1CN(c2c(F)cc3c(=O)c(C(=O)O)cn4c3c2SC(C)C4)CC(C)N1 (stereo not drawn) |
| 2 (≈ 4.54 µM) | CC1Cn2cc(C(=O)O)c(=O)c3cc(F)c(N4CCN(c5ccccn5)CC4)c(c32)S1 (stereo not drawn) |
| 16 (≈ 39.5 µM) | CCNCC1CCN(c2c(F)cc3c(=O)c(C(=O)O)cn4c3c2SC(C)C4)C1 (stereo not drawn) |

Further lines, the molecule ahead of its results:

| SMILES | MIC [µg/mL] |
| --- | --- |
| O=C(O)c1cn2c3c(c(Cl)c(F)cc3c1=O)SC(c1ccccc1F)C2 (stereo not drawn) | 4 (≈ 10.2 µM) |
| CN1CCN(c2c(F)cc3c(=O)c(C(=O)O)cn4c3c2SC(c2ccc(F)cc2)C4)CC1 (stereo not drawn) | 64 (≈ 140 µM) |

tested on: not listed separately; experiment: Minimal inhibitory concentration against Shigella enteritidis strain; type: functional; details: not given; procedure, shortened: as §1

| MIC [µg/mL] | SMILES |
| --- | --- |
| 4 (≈ 10.2 µM) | CC1CN(c2c(F)cc3c(=O)c(C(=O)O)cn4c3c2SC(C)C4)CC(C)N1 (stereo not drawn) |
| > 64 | CC1Cn2cc(C(=O)O)c(=O)c3cc(F)c(N4CCN(c5ccccn5)CC4)c(c32)S1 (stereo not drawn) |
| 8 (≈ 19.7 µM) | CCNCC1CCN(c2c(F)cc3c(=O)c(C(=O)O)cn4c3c2SC(C)C4)C1 (stereo not drawn) |

The remaining lines, values behind:

| SMILES | MIC [µg/mL] |
| --- | --- |
| O=C(O)c1cn2c3c(c(Cl)c(F)cc3c1=O)SC(c1ccccc1F)C2 (stereo not drawn) | > 64 |
| CN1CCN(c2c(F)cc3c(=O)c(C(=O)O)cn4c3c2SC(c2ccc(F)cc2)C4)CC1 (stereo not drawn) | 64 (≈ 140 µM) |

tested on: Proteus vulgaris; experiment: Minimal inhibitory concentration against Proteus vulgaris CNUR6 strain; type: functional; details: not given; procedure, shortened: as §1

| MIC [µg/mL] | SMILES |
| --- | --- |
| > 64 | CC1CN(c2c(F)cc3c(=O)c(C(=O)O)cn4c3c2SC(C)C4)CC(C)N1 (stereo not drawn) |
| > 64 | CC1Cn2cc(C(=O)O)c(=O)c3cc(F)c(N4CCN(c5ccccn5)CC4)c(c32)S1 (stereo not drawn) |
| > 64 | CCNCC1CCN(c2c(F)cc3c(=O)c(C(=O)O)cn4c3c2SC(C)C4)C1 (stereo not drawn) |

Continued, molecule first:

| SMILES | MIC [µg/mL] |
| --- | --- |
| O=C(O)c1cn2c3c(c(Cl)c(F)cc3c1=O)SC(c1ccccc1F)C2 (stereo not drawn) | > 64 |
| CN1CCN(c2c(F)cc3c(=O)c(C(=O)O)cn4c3c2SC(c2ccc(F)cc2)C4)CC1 (stereo not drawn) | > 64 |

tested on: Pseudomonas aeruginosa; experiment: Minimal inhibitory concentration against Pseudomonas aeruginosa ATCC 9027 strain; type: functional; details: not given; procedure, shortened: as §1

| MIC [µg/mL] | SMILES |
| --- | --- |
| 32 (≈ 81.7 µM) | CC1CN(c2c(F)cc3c(=O)c(C(=O)O)cn4c3c2SC(C)C4)CC(C)N1 (stereo not drawn) |
| > 64 | CC1Cn2cc(C(=O)O)c(=O)c3cc(F)c(N4CCN(c5ccccn5)CC4)c(c32)S1 (stereo not drawn) |
| > 64 | CCNCC1CCN(c2c(F)cc3c(=O)c(C(=O)O)cn4c3c2SC(C)C4)C1 (stereo not drawn) |

More lines, now with the values behind:

| SMILES | MIC [µg/mL] |
| --- | --- |
| O=C(O)c1cn2c3c(c(Cl)c(F)cc3c1=O)SC(c1ccccc1F)C2 (stereo not drawn) | > 64 |
| CN1CCN(c2c(F)cc3c(=O)c(C(=O)O)cn4c3c2SC(c2ccc(F)cc2)C4)CC1 (stereo not drawn) | > 64 |

tested on: Staphylococcus aureus; experiment: Minimal inhibitory concentration against […] aureus ATCC 6538 strain; type: functional; details: not given; procedure, shortened: as §1

| MIC [µg/mL] | SMILES |
| --- | --- |
| 4 (≈ 10.2 µM) | CC1CN(c2c(F)cc3c(=O)c(C(=O)O)cn4c3c2SC(C)C4)CC(C)N1 (stereo not drawn) |
| 0.5 (≈ 1.14 µM) | CC1Cn2cc(C(=O)O)c(=O)c3cc(F)c(N4CCN(c5ccccn5)CC4)c(c32)S1 (stereo not drawn) |
| 4 (≈ 9.86 µM) | CCNCC1CCN(c2c(F)cc3c(=O)c(C(=O)O)cn4c3c2SC(C)C4)C1 (stereo not drawn) |

Second part, the molecule before the results:

| SMILES | MIC [µg/mL] |
| --- | --- |
| O=C(O)c1cn2c3c(c(Cl)c(F)cc3c1=O)SC(c1ccccc1F)C2 (stereo not drawn) | 8 (≈ 20.3 µM) |
| CN1CCN(c2c(F)cc3c(=O)c(C(=O)O)cn4c3c2SC(c2ccc(F)cc2)C4)CC1 (stereo not drawn) | 16 (≈ 35 µM) |

tested on: Escherichia coli; experiment: Minimal inhibitory concentration against Escherichia coli ISF 432 strain; type: functional; details: not given; procedure, shortened: as §1

| MIC [µg/mL] | SMILES |
| --- | --- |
| 0.25 (≈ 0.639 µM) | CC1CN(c2c(F)cc3c(=O)c(C(=O)O)cn4c3c2SC(C)C4)CC(C)N1 (stereo not drawn) |
| 1 (≈ 2.27 µM) | CC1Cn2cc(C(=O)O)c(=O)c3cc(F)c(N4CCN(c5ccccn5)CC4)c(c32)S1 (stereo not drawn) |
| 0.25 (≈ 0.617 µM) | CCNCC1CCN(c2c(F)cc3c(=O)c(C(=O)O)cn4c3c2SC(C)C4)C1 (stereo not drawn) |

The remaining lines, values behind:

| SMILES | MIC [µg/mL] |
| --- | --- |
| O=C(O)c1cn2c3c(c(Cl)c(F)cc3c1=O)SC(c1ccccc1F)C2 (stereo not drawn) | 0.5 (≈ 1.27 µM) |
| CN1CCN(c2c(F)cc3c(=O)c(C(=O)O)cn4c3c2SC(c2ccc(F)cc2)C4)CC1 (stereo not drawn) | 8 (≈ 17.5 µM) |
